Laboratory results as given in ChEMBL document CHEMBL1909620, “The development of N-α-(2-carboxyl)benzoyl-N(5)-(2-fluoro-1-iminoethyl)-l-ornithine amide (o-F-amidine) and N-α-(2-carboxyl)benzoyl-N(5)-(2-chloro-1-iminoethyl)-l-ornithine amide (o-Cl-amidine) as second generation protein arginine deiminase (PAD) inhibitors” (J Med Chem, 2011).
Active and inactive are the calls of the source. No cut-off for these calls is given here.

Key:
[1] = biological target: Protein-arginine deiminase type-4 (Homo sapiens, UniProt Q9UM07); assay: Irreversible inhibition of PAD4 assessed as hydrolysis of benzoyl-L-arginine ethyl ester preincubated for 15 mins measured after 15 mins by fluorometric analysis
TK6 [2] = assay: Induction of apoptosis in human TK6 cells assessed as viable cells at 50 ug/ml after 2 hrs by annexin V/propidium iodide staining method relative to control; type: functional; conditions: TK6, 2 h, read-out: Activity
Procedure, shortened: (§1)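 TK6 human lymphoblastoid cells kept in exponential suspension culture in RPMI 1640 with 10% heat-inactivated calf serum, penicillin/streptomycin and 2 mmol/L L-glutamine at 37 °C, 5% CO2. Serum was cut to 1% 12 h before dosing at 50 μg/ml for the stated times. Cells were stained with Annexin V/propidium iodide and analysed as quadrant scatterplots.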

TK6 [3] = assay: Induction of apoptosis in human TK6 cells assessed as early apoptotic cells at 50 ug/ml after 2 hrs by annexin V/propidium iodide staining method relative to control; type: functional; procedure, shortened: as §1
TK6 [4] = assay: Induction of apoptosis in human TK6 cells assessed as late apoptotic cells at 50 ug/ml after 2 hrs by annexin V/propidium iodide staining method relative to control; type: functional; procedure, shortened: as §1
TK6 [5] = assay: Induction of apoptosis in human TK6 cells assessed as necrotic cells at 50 ug/ml after 2 hrs by annexin V/propidium iodide staining method relative to control; type: functional; procedure, shortened: as §1
TK6 [6] = assay: Induction of apoptosis in human TK6 cells assessed as viable cells at 50 ug/ml after 4 hrs by annexin V/propidium iodide staining method relative to control; type: functional; conditions: TK6, 4 h, read-out: Activity; procedure, shortened: as §1
TK6 [7] = assay: Induction of apoptosis in human TK6 cells assessed as late apoptotic cells at 50 ug/ml after 4 hrs by annexin V/propidium iodide staining method relative to control; type: functional; procedure, shortened: as §1
TK6 [8] = assay: Induction of apoptosis in human TK6 cells assessed as necrotic cells at 50 ug/ml after 4 hrs by annexin V/propidium iodide staining method relative to control; type: functional; procedure, shortened: as §1
TK6 [9] = assay: Induction of apoptosis in human TK6 cells assessed as viable cells at 50 ug/ml after 8 hrs by annexin V/propidium iodide staining method relative to control; type: functional; conditions: TK6, 8 h, read-out: Activity; procedure, shortened: as §1
TK6 [10] = assay: Induction of apoptosis in human TK6 cells assessed as early apoptotic cells at 50 ug/ml after 8 hrs by annexin V/propidium iodide staining method relative to control; type: functional; procedure, shortened: as §1
TK6 [11] = assay: Induction of apoptosis in human TK6 cells assessed as late apoptotic cells at 50 ug/ml after 8 hrs by annexin V/propidium iodide staining method relative to control; type: functional; procedure, shortened: as §1
TK6 [12] = assay: Induction of apoptosis in human TK6 cells assessed as necrotic cells at 50 ug/ml after 8 hrs by annexin V/propidium iodide staining method relative to control relative to control; type: functional; procedure, shortened: as §1
TK6 [13] = assay: Induction of apoptosis in human TK6 cells assessed as induction of PARP cleavage at 50 ug/ml measured up to 8 hrs by Western blotting; type: functional, cell-based
Procedure, shortened: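 TK6 cells were moved to 1% heat-inactivated calf serum RPMI 1640 12 h beforehand, then exposed to 50 μg/ml for time courses. PARP cleavage was detected by western blot with anti-PARP antibody, using GAPDH as loading control.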

HL-60 [14] = assay: Induction of human HL60 cell differentiation assessed as increase in PAD4 expression level after 24 hrs by Western blotting; type: functional, cell-based
HL-60 [15] = assay: Induction of human HL60 cell differentiation assessed as increase in PAD4 expression level at 1 to 10 uM by Western blotting; type: functional, cell-based; conditions: TDE = time-dependent effect
[16] = biological target: Protein-arginine deiminase type-2 (Homo sapiens, UniProt Q9Y2J8); assay: Irreversible inhibition of PAD2 assessed as hydrolysis of benzoyl-L-arginine ethyl ester preincubated for 15 mins measured after 15 mins by fluorometric analysis
HL-60 [17] = assay: Induction of human HL60 cell differentiation assessed as increase in PAD4 expression level at 10 uM after 6 hrs by Western blotting; type: functional, cell-based
HL-60 [18] = assay: Induction of human HL60 cell differentiation assessed as increase in PAD4 expression level at 1 uM after 12 hrs by Western blotting; type: functional, cell-based
HL-60 [19] = assay: Induction of human HL60 cell differentiation assessed as increase in PAD4 expression level at 1 uM after 24 hrs by Western blotting; type: functional, cell-based
HL-60 [20] = assay: Cytotoxicity against human HL60 cells assessed as reduction in cell viability after 24 hrs by MTT assay relative to control; type: functional, cell-based; conditions: HL-60, 24 h
Procedure, shortened: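 HL60 cells grown in RPMI 1640 with 10% FBS and 1% penicillin-streptomycin at 37 °C, 5% CO2, used at 1 × 10^6 cells/mL. Compounds were added at 100 nM to 100 μM final and incubated 24 h. Viability was read by MTT-type assay as percent of control absorbance, with 1% Triton X-100 as the 100% kill control. Triplicates; EC50 from dose-response fit where possible.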

HL-60 [21] = assay: Potentiation of doxorubicin-induced cytotoxicity against human HL60 cells assessed as reduction in cell viability at 0.1 to 1 uM after 24 hrs by MTT assay relative to control; type: functional
Procedure, shortened: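 HL60 cells (RPMI 1640, 10% FBS, 37 °C, 5% CO2) were exposed for 24 h to doxorubicin alone or together with inhibitor at fixed levels. Viability was read by MTT assay as percent of control absorbance, run in triplicate. Doxorubicin EC50 came from dose-response fits. Interaction was scored by the additive model: observed/expected ratio <0.8 synergistic, 0.8–1.2 additive.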

TK6 [22] = assay: Induction of apoptosis in human TK6 cells assessed as early apoptotic cells at 50 ug/ml after 4 hrs by annexin V/propidium iodide staining method relative to control; type: functional
[23] = biological target: T1, Protein-arginine deiminase type-1 (Homo sapiens, UniProt Q9ULC6); assay: Irreversible inhibition of PAD1 assessed as hydrolysis of benzoyl-L-arginine ethyl ester preincubated for 15 mins measured after 15 mins by fluorometric analysis
T1 sequence (Q9ULC6 whole entry): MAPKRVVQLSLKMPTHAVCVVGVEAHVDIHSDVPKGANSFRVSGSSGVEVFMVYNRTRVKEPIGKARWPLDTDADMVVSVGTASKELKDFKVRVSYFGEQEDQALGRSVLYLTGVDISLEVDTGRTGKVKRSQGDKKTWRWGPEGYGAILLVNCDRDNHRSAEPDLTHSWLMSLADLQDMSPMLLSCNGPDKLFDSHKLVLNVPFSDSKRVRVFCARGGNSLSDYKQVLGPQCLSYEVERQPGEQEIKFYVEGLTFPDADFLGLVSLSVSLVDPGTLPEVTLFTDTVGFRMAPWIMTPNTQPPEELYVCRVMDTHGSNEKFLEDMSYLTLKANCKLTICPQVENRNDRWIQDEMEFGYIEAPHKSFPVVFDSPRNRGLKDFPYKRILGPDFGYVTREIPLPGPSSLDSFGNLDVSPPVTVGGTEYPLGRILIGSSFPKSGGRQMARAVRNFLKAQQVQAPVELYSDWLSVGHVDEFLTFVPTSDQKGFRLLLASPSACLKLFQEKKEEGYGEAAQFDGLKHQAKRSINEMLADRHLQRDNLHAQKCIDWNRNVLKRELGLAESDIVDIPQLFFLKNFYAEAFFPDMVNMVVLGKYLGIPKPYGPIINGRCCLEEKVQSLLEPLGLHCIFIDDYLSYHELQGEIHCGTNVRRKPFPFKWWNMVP

[24] = biological target: T2, Protein-arginine deiminase type-3 (Homo sapiens, UniProt Q9ULW8); assay: Irreversible inhibition of PAD3 assessed as hydrolysis of benzoyl-L-arginine ethyl ester preincubated for 15 mins measured after 15 mins by fluorometric analysis
T2 sequence (Q9ULW8 whole entry): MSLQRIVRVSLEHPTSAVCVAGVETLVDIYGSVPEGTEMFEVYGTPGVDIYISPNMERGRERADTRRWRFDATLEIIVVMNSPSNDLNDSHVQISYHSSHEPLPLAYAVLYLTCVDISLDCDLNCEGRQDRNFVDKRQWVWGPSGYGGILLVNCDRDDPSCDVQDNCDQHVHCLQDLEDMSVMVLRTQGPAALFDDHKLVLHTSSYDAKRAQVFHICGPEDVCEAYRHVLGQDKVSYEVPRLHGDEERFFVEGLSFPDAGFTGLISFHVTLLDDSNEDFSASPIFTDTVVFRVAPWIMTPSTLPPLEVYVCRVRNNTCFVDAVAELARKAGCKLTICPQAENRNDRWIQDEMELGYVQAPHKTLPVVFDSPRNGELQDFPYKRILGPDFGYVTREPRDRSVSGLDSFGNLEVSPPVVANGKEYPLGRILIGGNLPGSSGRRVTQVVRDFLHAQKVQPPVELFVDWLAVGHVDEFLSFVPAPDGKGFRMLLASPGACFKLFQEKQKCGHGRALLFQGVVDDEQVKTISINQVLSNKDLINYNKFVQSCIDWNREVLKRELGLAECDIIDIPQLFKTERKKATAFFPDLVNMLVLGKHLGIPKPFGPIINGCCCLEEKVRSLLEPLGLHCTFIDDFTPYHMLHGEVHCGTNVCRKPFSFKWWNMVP

Chain of Protein-arginine deiminase type-4 (Q9UM07 whole entry): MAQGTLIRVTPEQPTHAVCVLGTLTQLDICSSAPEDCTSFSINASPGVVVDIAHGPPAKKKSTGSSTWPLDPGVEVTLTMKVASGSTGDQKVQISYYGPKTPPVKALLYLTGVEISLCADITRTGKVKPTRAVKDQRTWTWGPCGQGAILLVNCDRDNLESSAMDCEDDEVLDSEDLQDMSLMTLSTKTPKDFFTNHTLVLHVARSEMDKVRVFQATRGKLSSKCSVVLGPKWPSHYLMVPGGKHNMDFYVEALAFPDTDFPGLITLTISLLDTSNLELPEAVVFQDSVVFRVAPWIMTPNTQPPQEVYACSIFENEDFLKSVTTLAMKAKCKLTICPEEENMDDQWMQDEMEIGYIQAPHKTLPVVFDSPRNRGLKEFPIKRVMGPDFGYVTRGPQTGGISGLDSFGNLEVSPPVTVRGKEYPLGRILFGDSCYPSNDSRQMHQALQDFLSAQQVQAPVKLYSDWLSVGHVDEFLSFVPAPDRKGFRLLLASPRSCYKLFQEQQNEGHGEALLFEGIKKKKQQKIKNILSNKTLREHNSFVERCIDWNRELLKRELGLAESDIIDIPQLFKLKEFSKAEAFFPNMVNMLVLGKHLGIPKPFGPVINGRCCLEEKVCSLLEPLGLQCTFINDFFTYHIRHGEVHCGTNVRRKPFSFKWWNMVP
Chain of Protein-arginine deiminase type-2 (Q9Y2J8 whole entry): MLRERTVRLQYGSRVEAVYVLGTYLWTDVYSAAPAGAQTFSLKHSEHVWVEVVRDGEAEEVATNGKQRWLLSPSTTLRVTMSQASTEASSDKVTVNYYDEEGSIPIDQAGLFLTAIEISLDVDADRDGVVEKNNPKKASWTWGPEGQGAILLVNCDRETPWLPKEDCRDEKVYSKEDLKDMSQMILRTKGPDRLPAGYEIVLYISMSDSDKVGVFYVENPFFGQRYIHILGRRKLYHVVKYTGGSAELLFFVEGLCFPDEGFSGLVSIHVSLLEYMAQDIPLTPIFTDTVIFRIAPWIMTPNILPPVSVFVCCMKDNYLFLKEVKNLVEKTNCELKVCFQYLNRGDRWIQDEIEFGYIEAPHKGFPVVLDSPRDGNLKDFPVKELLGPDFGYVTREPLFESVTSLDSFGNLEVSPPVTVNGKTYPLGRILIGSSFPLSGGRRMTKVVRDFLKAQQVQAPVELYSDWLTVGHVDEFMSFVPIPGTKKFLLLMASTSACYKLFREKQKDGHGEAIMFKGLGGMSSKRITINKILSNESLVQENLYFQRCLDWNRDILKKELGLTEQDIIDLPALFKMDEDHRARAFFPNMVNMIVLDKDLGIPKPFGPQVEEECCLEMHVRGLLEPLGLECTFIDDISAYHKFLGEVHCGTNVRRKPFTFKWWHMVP

N=C(CF)Nc1ccccc1
IC50 [1]: > 500 µM

N=C(N)CF
IC50 [1]: > 10000 µM

N=C(CF)NCCC[C@H](NC(=O)c1ccccc1C(=O)O)C(N)=O.O=C(O)C(F)(F)F
viability at 50 µg/mL (TK6 [2]): 88% | Activity (TK6 [3]): 8.3% | Activity (TK6 [4]): 3.3% | Activity (TK6 [5]): 0.3% | viability at 50 µg/mL (TK6 [6]): 74.9% | Activity (TK6 [7]): 4.8% | Activity (TK6 [8]): 0.3% | viability at 50 µg/mL (TK6 [9]): 60.1% | Activity (TK6 [10]): 27.7% | Activity (TK6 [11]): 11.9% | Activity (TK6 [12]): 0.3% | Activity (TK6 [13]): Active | Activity (HL-60 [14]): Dose-dependent effect | Activity (HL-60 [15]): tde | IC50 [16]: ≥ 50 µM | Activity (HL-60 [17]): Active | Activity (HL-60 [18]): Active | Activity (HL-60 [19]): Active

N=C(CF)NCCCCNC(=O)c1ccccc1
IC50 [1]: > 1000 µM

N=C(CF)NCCCCNS(=O)(=O)c1ccccc1
IC50 [1]: > 1000 µM

COc1cccc2c1C(=O)c1c(O)c3c(c(O)c1C2=O)C[C@@](O)(C(=O)CO)C[C@@H]3O[C@H]1C[C@H](N)[C@H](O)[C@H](C)O1 [DOXORUBICIN]
EC50 (HL-60 [20]): 2.5 µM | fold change (FC) (HL-60 [21]): 6

CCCNC(=N)CF
IC50 [1]: > 1000 µM

N=C(CCl)NCCC[C@H](NC(=O)c1ccccc1)C(N)=O.O=C(O)C(F)(F)F
viability at 50 µg/mL (TK6 [2]): 85.6% | Activity (TK6 [3]): 7.5% | Activity (TK6 [4]): 6.8% | Activity (TK6 [5]): 0.1% | viability at 50 µg/mL (TK6 [6]): 78.8% | Activity (TK6 [22]): 11.9% | Activity (TK6 [7]): 8.9% | Activity (TK6 [8]): 0.4% | viability at 50 µg/mL (TK6 [9]): 46.2% | Activity (TK6 [10]): 20.4% | Activity (TK6 [11]): 32.6% | Activity (TK6 [12]): 0.8% | Activity (TK6 [13]): Active

N=C(CF)NCCC[C@H](NS(=O)(=O)c1ccccc1)C(N)=O
IC50 [1]: 500 µM

N=C(CF)NCCC[C@H](NC(=O)c1c[nH]cn1)C(N)=O
IC50 [1]: 230 µM

N=C(CF)Nc1cccc(C[C@H](NC(=O)c2ccccc2)C(N)=O)c1
IC50 [1]: 310 µM

N=C(CCl)NCCC[C@H](NC(=O)c1ccccc1C(=O)O)C(N)=O
Activity (HL-60 [14]): Dose-dependent effect | Activity (HL-60 [15]): tde | Activity (HL-60 [17]): Active | Activity (HL-60 [18]): Active | Activity (HL-60 [19]): Active

N=C(CF)NCc1ccccc1
IC50 [1]: > 1000 µM

N=C(CF)Nc1ccc(C[C@H](NC(=O)c2ccccc2)C(N)=O)cc1
IC50 [1]: 310 µM

N=C(CF)NCCC[C@H](NC(=O)c1ccccc1)C(N)=O
IC50 [23]: 29 µM | Ki [23]: 110 µM | IC50 [24]: 367 µM | Ki [24]: 293 µM

N=C(CF)Nc1cccc([C@H](NC(=O)c2ccccc2)C(N)=O)c1
IC50 [1]: 2100 µM

N=C(CF)NCc1ccc(C[C@H](NC(=O)c2ccccc2)C(N)=O)cc1
IC50 [1]: > 1000 µM
